Series [1] concerns Staphylococcus aureus. Nature of the series: Antibacterial activity against methicillin-resistant Staphylococcus aureus ATCC 43300 at 100 uM incubated for 24 hrs. Format: functional, organism-based. The gist of the method:
(§1)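 Single-concentration growth screen: 100 μM test compound with log-phase bacteria at about 5×10^5 cells/mL. Incubation 24 h at 37 °C. Growth read by OD600 and given as percent of untreated control. MRSA was grown in cation-adjusted Mueller–Hinton broth. M. smegmatis was grown in complete Middlebrook 7H9. Ampicillin and kanamycin served as positive controls.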

Series [2] relates to Mycolicibacterium smegmatis. Put plainly: Antibacterial activity against Mycolicibacterium smegmatis MC2 155 at 100 uM incubated for 24 hrs. Format: functional, organism-based. The gist of the method: as §1
The test system of the next series is Salmonella enteritidis. Nature of the series: Antibacterial activity against Salmonella enteritidis ATCC 13076 incubated for 24 hrs by serial broth microdilution method. The following applies: Salmonella enterica subsp. enterica serovar Enteritidis. Format: functional. The procedure, abridged:
(§2)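 Log-phase cultures from four colonies grown overnight at 37 °C, inoculated at ~5×10^5 cells/mL in cation-adjusted Mueller–Hinton broth with serially diluted compound. Grown 24 h at 37 °C, then OD600 read. MIC50/MIC90 are the concentrations giving 50%/90% growth inhibition relative to drug-free controls. Two independent experiments in duplicate.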

Another series has as its system Escherichia coli. Nature of the series: Antibacterial activity against Escherichia coli BW25113 incubated for 24 hrs by serial broth microdilution method. The series is classed as functional, organism-based. The gist of the method:
as §2
(In general: Broth dilution looks for growth in wells or tubes with falling amounts of substance.)

For series [3], the system named is Staphylococcus aureus. Nature of the series: Antibacterial activity against methicillin-resistant Staphylococcus aureus ATCC 43300 incubated for 24 hrs by serial broth microdilution method. The series is classed as functional. The procedure, abridged:
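Growth read by OD600. MRSA in cation-adjusted Mueller–Hinton broth, M. smegmatis in complete 7H9. MIC50 and MIC90 are 50% and 90% growth inhibition versus drug-free controls. Two independent experiments, each in duplicate.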

In the next series the test system is Klebsiella pneumoniae. Put plainly: Antibacterial activity against Klebsiella pneumoniae ATCC 13883 incubated for 24 hrs by serial broth microdilution method. The series is classed as functional, organism-based. The procedure, abridged: as §2
In series [4] the test system is Mycobacterium tuberculosis. Nature of the series: Antibacterial activity against Mycobacterium tuberculosis ATCC 27294 at 100 uM incubated for 7 days. Format: functional, organism-based.
Series [5] concerns Streptococcus pneumoniae. Nature of the series: Antibacterial activity against Streptococcus pneumoniae ATCC 49619 incubated for 24 hrs by serial broth microdilution method. The series is classed as functional. The procedure, abridged: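 Cultured in MH medium plus 3% defibrinated sheep blood at 37 °C, 5% CO2. Log-phase inoculum ~5×10^5 cells/mL was exposed to serial compound dilutions for 24 h. MIC50/MIC90 are relative to drug-free controls. Two independent experiments in duplicate.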

For series [6], the system named is Enterococcus faecalis. Put plainly: Antibacterial activity against Enterococcus faecalis ATCC 51299 at 100 uM incubated for 24 hrs. Format: functional, organism-based. The gist of the method:
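Single-concentration screen in brain heart infusion broth. Log-phase cells at ~5×10^5 cells/mL were grown with 100 μM compound for 24 h at 37 °C. Growth was read as OD600 and expressed as a percentage of untreated wells. DMSO and blank controls were included.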

Another series relates to Pseudomonas aeruginosa. Put plainly: Antibacterial activity against Pseudomonas aeruginosa PA14 incubated for 24 hrs by serial broth microdilution method. The series is classed as functional, organism-based. The gist of the method: as §2
In series [7] the test system is Enterococcus faecalis. Nature of the series: Antibacterial activity against Enterococcus faecalis ATCC 51299 incubated for 24 hrs by serial broth microdilution method. Format: functional, organism-based. The procedure, abridged:
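Broth microdilution in brain heart infusion broth, ~5×10^5 cells/mL log-phase inoculum, serial compound dilutions, 24 h at 37 °C, OD600 read-out. MIC50/MIC90 are the concentrations giving 50%/90% growth inhibition relative to drug-free controls. Two independent experiments in duplicate.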

Series [8] relates to Streptococcus pneumoniae. Put plainly: Antibacterial activity against Streptococcus pneumoniae ATCC 49619 at 100 uM incubated for 24 hrs. Format: functional, organism-based. The gist of the method:
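Single 100 μM screen in MH medium with 3% defibrinated sheep blood at 37 °C under 5% CO2, ~5×10^5 cells/mL, 24 h.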

The next series deals with Erythrocyte. Put plainly: Hemolytic activity in human RBC at 100 uM measured after 1 hr. Format: ADME, cell-based. The procedure, abridged: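 Fresh human RBCs were PBS-washed and resuspended to OD600 24, then mixed 1:1 by volume with compound serially diluted in PBS. Incubated 1 h at 37 °C without shaking and centrifuged at 1000g for 15 min. Triton X-100 served as positive control. Run in triplicate.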

Series [9] deals with T1, tRNA (guanine-N(1)-)-methyltransferase (Pseudomonas aeruginosa (strain ATCC 15692 / DSM 22644 / CIP 104116 / JCM14847 / LMG 12228 / 1C / PRS 101 / PAO1), UniProt Q9HXQ1).
T1 sequence (Q9HXQ1 whole entry): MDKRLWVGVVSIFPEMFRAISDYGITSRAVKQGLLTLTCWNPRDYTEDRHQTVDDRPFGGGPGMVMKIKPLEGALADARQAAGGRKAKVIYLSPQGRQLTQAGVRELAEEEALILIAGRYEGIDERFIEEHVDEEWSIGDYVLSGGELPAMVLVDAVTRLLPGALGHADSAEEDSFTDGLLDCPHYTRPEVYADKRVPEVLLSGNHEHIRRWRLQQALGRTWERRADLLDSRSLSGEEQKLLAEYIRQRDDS
Nature of the series: Inhibition of Pseudomonas aeruginosa tRNA (guanine(37)-N1)-methyltransferase (Leu5 to Asp25 residues) expressed in Escherichia coli BL21 (DE3) Rosetta T1R cells assessed as reduction in S-adenosyl-L-homocysteine production preincubated for 15 mins followed by 1.5 uM of tRNALeu(CAG) substrate and SAM addition and measured after 45 mins by MTase-Glo assay. The procedure, abridged:
(§3)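 MTase-Glo luminescence assay. 8 nM TrmD preincubated 15 min at ambient temperature with serially diluted inhibitor (0–500 μM) in 50 mM Tris-HCl pH 8.0, 80 mM NaCl, 1 mM MgCl2, 0.5 mM DTT, 0.01% Triton X-100. Reaction with 2 μM SAM and tRNALeu(CAG), 45 min at 37 °C. Detection 30 min in the dark, SAH read against a standard curve. IC50 by nonlinear regression. Two independent experiments in duplicate.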

A further series relates to Acinetobacter baumannii. Nature of the series: Antibacterial activity against Acinetobacter baumannii ATCC 17961 incubated for 24 hrs by serial broth microdilution method. The series is classed as functional. The gist of the method: as §2
Series [10] has as its target T2, tRNA (guanine-N(1)-)-methyltransferase (Pseudomonas aeruginosa (strain ATCC 15692 / DSM 22644 / CIP 104116 / JCM14847 / LMG 12228 / 1C / PRS 101 / PAO1)) (UniProt Q9HXQ1).
T2 sequence (whole entry): T1 sequence (Q9HXQ1 whole entry)
Put plainly: Binding affinity to Pseudomonas aeruginosa tRNA (guanine(37)-N1)-methyltransferase (Leu5 to Asp25 residues) expressed in Escherichia coli BL21 (DE3) Rosetta T1R cells assessed as thermal stabilization of protein by measuring change in melting temperature at 0.1 mM by SYPRO orange based thermal shift assay. The gist of the method:
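Thermal shift: 4 μM TrmD with 5× SYPRO Orange and ligand in 50 mM Tris-HCl pH 8, 150 mM NaCl, 1 mM MgCl2, 1 mM DTT, 0.05% Tween-20. Buffer-only control. Heated from 25 to 95 °C in a real-time PCR instrument, and Tm taken as the unfolding midpoint. Ligand levels: SAH 2 mM, inhibitors 0.1 mM.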

The target of series [11] is T2, tRNA (guanine-N(1)-)-methyltransferase (Pseudomonas aeruginosa (strain ATCC 15692 / DSM 22644 / CIP 104116 / JCM14847 / LMG 12228 / 1C / PRS 101 / PAO1)). Nature of the series: Inhibition of Pseudomonas aeruginosa tRNA (guanine(37)-N1)-methyltransferase (Leu5 to Asp25 residues) expressed in Escherichia coli BL21 (DE3) Rosetta T1R cells assessed as reduction in S-adenosyl-L-homocysteine production up to 50 uM preincubated for 15 mins followed by 1.5 uM of tRNALeu(CAG) substrate and SAM addition and measured after 45 mins by MTase-Glo assay. The gist of the method: as §3

The source made the active and inactive calls. Unless noted, the rule behind the calls is not given here.

For the compound `Cl.NCCCCCNCc1ccc(CNC(=O)c2csc3nc[nH]c(=O)c23)cc1`, the result (in the series with Staphylococcus aureus [1]; in [2]; in the series on Salmonella enteritidis; in the series with Escherichia coli; in the series with Staphylococcus aureus [3]; with Klebsiella pneumoniae) was inactive. Besides, the outcome (in series [4]; in the series on Streptococcus pneumoniae [5]; in the series on Enterococcus faecalis [6]; in the series on Pseudomonas aeruginosa; in the series on Enterococcus faecalis [7]; with Streptococcus pneumoniae [8]) was inactive. The outcome in the series on Acinetobacter baumannii was inactive. The Activity result in the series on Erythrocyte is “Non-Toxic”. Also, the IC50 in series [9] was determined as 110 nM.
Turning to `CCCCCCCCNCc1ccc(CNC(=O)c2csc3ncnc(OC)c23)cc1`, the thermal shift (ΔTm) in [10] lay in the range of 1 to 2 °C. In addition, the inhibition result in series [11] is “inactive”. In the series with Erythrocyte, the Activity entry is given as “Non-Toxic”.
In the case of `COc1ncnc2scc(C(=O)NCc3ccc(CN4CCOCC4)cc3)c12`, the shift in melting temperature (ΔTm) in series [10] lay within 1 to 2 °C. Besides, the inhibition entry in series [11] was “inactive”. In the series on Erythrocyte, the Activity result was “Non-Toxic”.
`CCCCCCCCNCc1ccc(CNC(=O)c2csc3ncnc(OCCC)c23)cc1`: the ΔTm in series [10] was in the range of 1 to 2 °C. Also, the inhibition result in [11] was “inactive”.
Consider `Cl.NCCOCCOCCNCc1ccc(CNC(=O)c2csc3nc[nH]c(=O)c23)cc1`, for which the outcome (with Staphylococcus aureus [1]; in [2]; with Salmonella enteritidis; in the series with Escherichia coli; in the series on Staphylococcus aureus [3]; in the series with Klebsiella pneumoniae) was inactive. In addition, the outcome (in [4]; with Streptococcus pneumoniae [5]; in the series with Enterococcus faecalis [6]; with Pseudomonas aeruginosa; in the series on Enterococcus faecalis [7]; in the series on Streptococcus pneumoniae [8]) was inactive. For the same compound, the result in the series on Acinetobacter baumannii was inactive. Also, the Activity result with Erythrocyte is on record as “Non-Toxic”. Moreover, the 50% inhibitory concentration (IC50) in series [9] was determined as 450 nM.
Turning to `CCCOc1ncnc2scc(C(=O)NCc3ccc(CNCc4ccccc4)cc3)c12`, in [10], the ΔTm is 1 to 2 °C. Further, the inhibition entry in series [11] is “inactive”. The Activity entry in the series on Erythrocyte is given as “Non-Toxic”.
For the compound `Cl.NCCCCCCCNCc1ccc(CNC(=O)c2csc3nc[nH]c(=O)c23)cc1`, the outcome (in the series with Staphylococcus aureus [1]; in series [2]; with Salmonella enteritidis; with Escherichia coli; in the series on Staphylococcus aureus [3]; with Klebsiella pneumoniae) was inactive. The outcome (in series [4]; in the series on Streptococcus pneumoniae [5]; in the series with Enterococcus faecalis [6]; in the series on Pseudomonas aeruginosa; with Enterococcus faecalis [7]; with Streptococcus pneumoniae [8]) was inactive. Besides, the outcome in the series on Acinetobacter baumannii was inactive. In addition, the Activity entry with Erythrocyte is “Non-Toxic”. Further, the IC50 in series [9] is 140 nM.
In the case of `CCCCCCCCNCc1ccc(CNC(=O)c2csc3ncnc(OCCCCCC)c23)cc1`, the thermal shift (ΔTm) in series [10] is 1 to 2 °C. In addition, in series [11], the inhibition entry was “inactive”.
In the case of `CCCOc1ncnc2scc(C(=O)NCc3ccc(CN4CCOCC4)cc3)c12`, the ΔTm in [10] lay in the range of 1 to 2 °C. In addition, the inhibition result in series [11] is “inactive”. In the series on Erythrocyte, the Activity result is given as “Non-Toxic”.
In the case of `O=C(NCc1ccc(CNC(=O)c2cc(=O)c(O)cn2O)cc1)c1csc2nc[nH]c(=O)c12`, the outcome (in the series with Staphylococcus aureus [1]; in series [2]; with Salmonella enteritidis; with Escherichia coli; with Staphylococcus aureus [3]; with Klebsiella pneumoniae) was inactive. Also, the result (in series [4]; with Streptococcus pneumoniae [5]; in the series on Enterococcus faecalis [6]; in the series with Pseudomonas aeruginosa; with Enterococcus faecalis [7]; with Streptococcus pneumoniae [8]) was inactive. For the same compound, the outcome with Acinetobacter baumannii was inactive. In addition, the Activity result in the series with Erythrocyte is given as “Non-Toxic”. For the same compound, the IC50 in series [9] turned out to be 700 nM.
`CCCCCCOc1ncnc2scc(C(=O)NCc3ccc(CNCc4ccccc4)cc3)c12`: in series [10], the thermal shift (ΔTm) was 1 to 2 °C. In addition, the inhibition entry in [11] was “inactive”.
Consider `COc1ncnc2scc(C(=O)NCc3ccc(CNCc4ccccc4)cc3)c12`, for which, in [10], the shift in melting temperature (ΔTm) was 1 to 2 °C. Moreover, the inhibition entry in series [11] is “inactive”. Also, the Activity result with Erythrocyte was “Non-Toxic”.
Take `Cl.NCCCCNCc1ccc(CNC(=O)c2csc3nc[nH]c(=O)c23)cc1`: the outcome (with Staphylococcus aureus [1]; in series [2]; in the series with Salmonella enteritidis; with Escherichia coli; in the series with Staphylococcus aureus [3]; in the series on Klebsiella pneumoniae) was inactive. Also, the outcome (in series [4]; in the series with Streptococcus pneumoniae [5]; in the series on Enterococcus faecalis [6]; in the series on Pseudomonas aeruginosa; in the series on Enterococcus faecalis [7]; in the series on Streptococcus pneumoniae [8]) was inactive. Besides, the result in the series on Acinetobacter baumannii was inactive. Also, the Activity entry in the series on Erythrocyte is recorded as “Non-Toxic”. Moreover, the concentration for half-maximal inhibition (IC50) in series [9] came out at 80 nM.

In general, IC50 refers to the midpoint of a concentration-inhibition curve. The term ΔTm denotes the change in melting temperature against a reference sample.
